Most compounds without a hit are left out; they make up all but 2.2% or so of the library.
HIV Env fusion: blocks HIV Env-driven cell-cell fusion | HeLa-JRFL Env/CEM21 cell fusion, luciferase | inhibition, % at 12.3 µM | actives 1.1% (n = 360,000);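 active means mean replicate inhibition score of at least 50 and every replicate individually at or above 50; inconclusive means only one of the two criteria met; inactive means mean below 50 and not all replicates reaching 50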
PvdQ acylase: blocks Pseudomonas aeruginosa PvdQ acylase activity | inhibition, % at 10 µM | actives 0.063% (n = 340,000) | AID 488965 | purified PvdQ acylase, fluorescence plate reader; in the data active means inhibition above about 30%, passing the limit was not always enough; inconclusive means no clear call, values can overlap the other calls
PDI turbidity: blocks human protein disulfide isomerase activity | P07237 | PDI insulin aggregation turbidity, A650, 90 min | inhibition, % at 10 µM | actives 0.052% (n = 350,000) | AID 588391;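 active means mean inhibition across replicates of 30% or more, whatever share of single replicates reach that level; inconclusive means mean inhibition below 30% while every single replicate reaches 30%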
Target sequence (P07237 whole entry, looked up): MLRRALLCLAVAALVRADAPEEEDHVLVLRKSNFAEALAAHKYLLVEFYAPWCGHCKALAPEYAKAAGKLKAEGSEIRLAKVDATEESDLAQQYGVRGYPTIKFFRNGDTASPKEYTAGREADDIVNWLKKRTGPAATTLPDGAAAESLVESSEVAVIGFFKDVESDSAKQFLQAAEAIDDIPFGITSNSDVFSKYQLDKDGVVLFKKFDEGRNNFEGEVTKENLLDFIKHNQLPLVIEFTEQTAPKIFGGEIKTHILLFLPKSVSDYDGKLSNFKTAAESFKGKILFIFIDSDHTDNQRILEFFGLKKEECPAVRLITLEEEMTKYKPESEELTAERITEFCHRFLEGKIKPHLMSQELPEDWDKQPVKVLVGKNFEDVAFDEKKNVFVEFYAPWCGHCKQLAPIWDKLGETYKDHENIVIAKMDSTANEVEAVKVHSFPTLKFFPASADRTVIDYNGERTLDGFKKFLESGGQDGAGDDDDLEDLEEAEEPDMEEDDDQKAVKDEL
rRNA inh HTS: inhibits bacterial ribosomal RNA function over humanized ribosomes | GFP signal change (wild-type ribosome), % (test concentration not listed) | actives 1.6% (n = 350,000) | E. coli WT GFP vs humanized-ribosome RFP mutants, fluorescence, 24 h; hits give low values; DMSO median 0, no signal -100;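 active means significant combined selectivity score with lowered wild-type GFP, culture density cut under 30%, mutant RFP and density less affected; inactive means any of these conditions unmet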
FN deposit inh: fibronectin deposition inhibition | AH1F fibroblasts, Alexa488-fibronectin deposition fluorescence, overnight | inhibition, % at 12.6 µM | actives 0.086% (n = 350,000);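 active means mean inhibition across replicates of 30% or more, regardless of how many single replicates reach that level; inconclusive means mean under 30% yet at least half of replicates reach 30%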
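test system = AH1F fibroblasts assembling fluorescent fibronectin matrix | quantity = 10000 AH1F cells per well | buffer or medium = DMEM plus 2% serum, read in PBS | doses = single dose, pinned | incubation = 1 h cell attachment, overnight exposure to compound and label | detection = fluorescence at 485 nm excitation, 525 nm emission | read-out basis = inhibition from reduced deposited-fibronectin fluorescence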
ERp5 block: blocks human ERp5 reductase activity on insulin; Q15084; ERp5 insulin aggregation, absorbance 650 nm, 90 min; inhibition, % at 9.99 µM; actives 0.05% (n = 350,000);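 active means mean replicate inhibition above about 25%, with every replicate also reaching it, limit read from the data, passing the limit was not always enough; inconclusive means only one of those two criteria met; inactive means neither criterion met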
Of the large screens only hits and unclear results are named; the others gave an inactive call; [ ] = dose if it differs, or a comment.

C[C@H](CO)N1C[C@H](C)[C@@H](CN(C)Cc2ccc(C(=O)O)cc2)OCCCC[C@H](C)Oc2ccc(NC(=O)C3CCCCC3)cc2C1=O	none (no result: PvdQ acylase, PDI turbidity, FN deposit inh)
COc1ccc(C(=O)Nc2ccccc2C(=O)O)cc1NC(=O)C(c1ccccc1)c1ccccc1	rRNA inh HTS -36
Oc1ccc(N=Nc2ccccc2-c2nn[nH]n2)c(O)c1	rRNA inh HTS -31
CC1CCCC=CC2CC(OC(=O)CN(C)C)CC2C(O)C=CC(=O)O1 (stereo unspecified)	HIV Env fusion 62.4
Cc1ccc(S(=O)(=O)N2CC3(C)CN(S(=O)(=O)c4ccc(C)cc4)CC(C)(C2)C3=O)cc1	FN deposit inh 34 (no result: rRNA inh HTS, ERp5 block)
Cc1ccc(/C=C/C(=O)c2ccc(O)cc2)cc1	PDI turbidity inconclusive, rRNA inh HTS -27.3
COc1ccc(NC(=O)Nc2cccc3c2O[C@@H](CN(C)S(=O)(=O)c2ccc(Cl)cc2)[C@@H](C)CN([C@H](C)CO)C3=O)cc1	none (no result: PvdQ acylase, PDI turbidity, rRNA inh HTS, FN deposit inh)
CC(C)NC(=O)N(C)C[C@H]1OCCCC[C@@H](C)Oc2ccc(NC(=O)c3ccccc3)cc2C(=O)N([C@H](C)CO)C[C@@H]1C	none (no result: PvdQ acylase, PDI turbidity, FN deposit inh)
O=C(C[C@H]1C=C[C@@H](NC(=O)CCN2CCCCC2)[C@H](CO)O1)Nc1ccc(-c2ccccc2)cc1	none (no result: PvdQ acylase, PDI turbidity)
O=C(NCC1CCN(C(=O)C(=O)c2cc3ccccc3o2)CC1)c1ccc2c(c1)OCCCO2	rRNA inh HTS -17 (no result: PvdQ acylase, PDI turbidity)
CCN(CC)CCn1c(=N)n(CC(O)COc2ccccc2)c2ccccc21 (stereo unspecified)	none
COc1cc(/C=N/NS(=O)(=O)c2ccc(C)cc2)ccc1OCc1cccc(C(=O)O)c1	HIV Env fusion 72
C[C@H]1CN([C@@H](C)CO)C(=O)c2cc(NC(=O)CCCN(C)C)ccc2O[C@@H]1CN(C)C	none (no result: HIV Env fusion, PvdQ acylase, PDI turbidity)
COc1ccc2cc(C(=O)C3CCCN(Cc4ccccn4)C3)ccc2c1 (stereo unspecified)	none
O=S(=O)(c1ccccc1)N1C[C@H]2[C@@H](c3ccccc31)[C@@H](CO)N2Cc1ccccc1	rRNA inh HTS -49 (no result: HIV Env fusion, PvdQ acylase, PDI turbidity, FN deposit inh)
CN(C)c1ccc(O)c2c1CC1CC3[C@@H](N(C)C)C(=O)C(C(N)=O)C(=O)[C@]3(O)C(=O)C1C2=O (stereo partly specified)	HIV Env fusion 87 (no result: rRNA inh HTS)
CCOC(=O)c1c(C)nc(C(Cl)(Cl)Cl)nc1N	rRNA inh HTS -37
Cc1nn(C)cc1NC(=O)C[C@H]1CC[C@H]2[C@@H](COc3ccc(NC(=O)Nc4cccc(Cl)c4)cc3C(=O)N2C)O1	none (no result: HIV Env fusion, PvdQ acylase, PDI turbidity)
CCOC(=O)c1cnc2ccc(OCC)cc2c1NCCN1CCOCC1	none (no result: FN deposit inh)
Cn1c(SCC(=O)CC(=O)Nc2ccccc2)nnc1-c1ccc(O)cc1	rRNA inh HTS -17.6 (no result: HIV Env fusion, FN deposit inh)
CO[C@@H]1CN(C)C(=O)c2cc(NC(C)=O)ccc2OC[C@@H](C)N(CCc2ccccc2)C[C@@H]1C	none (no result: HIV Env fusion, PvdQ acylase, PDI turbidity)
C[C@H]1CN([C@@H](C)CO)S(=O)(=O)c2ccc(-c3ccc(F)cc3)cc2O[C@@H]1CN(C)C(=O)Nc1ccc(F)cc1	none (no result: PvdQ acylase, PDI turbidity, ERp5 block)
CCCN1[C@@H]2c3ccc(C4=CCCCC4)c(=O)n3C[C@@H]2[C@@H](CO)[C@@H]1C(=O)NC1Cc2ccccc2C1	none (no result: PvdQ acylase, PDI turbidity, FN deposit inh)
COc1ccc(C(=O)N2CCN(c3ccc([N+](=O)[O-])c(NCCc4ccc(OC)c(OC)c4)c3)CC2)cc1	HIV Env fusion 77 (no result: rRNA inh HTS, ERp5 block)
CCC(=O)N1CCC2(CC1)CN(S(C)(=O)=O)[C@H](CO)c1[nH]c3cc(OC)ccc3c12	none (no result: HIV Env fusion, PvdQ acylase, PDI turbidity, FN deposit inh, ERp5 block)
CCOC(=O)C1=C(c2ccccc2)NC(=O)NC1c1ccc(O)c(Cl)c1 (stereo unspecified)	FN deposit inh 48
CCC(=O)N1CC2(C1)CN(Cc1ccccc1Cl)[C@H](CO)c1[nH]c3cc(OC)ccc3c12	none (no result: HIV Env fusion, PvdQ acylase, PDI turbidity, FN deposit inh, ERp5 block)
Cc1c(Cc2ccccc2)sc(NC(=O)C(C)(C)C)c1C(N)=O	rRNA inh HTS -30
CCNC(=O)C[C@@H]1CC[C@H]2[C@@H](COc3ccc(NC(=O)c4cscn4)cc3C(=O)N2C)O1	none (no result: PvdQ acylase, PDI turbidity)
CCOC(=O)c1ccc(NC(=O)C(C)Sc2nc(O)c(-c3ccccc3)c(=O)[nH]2)cc1 (stereo unspecified)	none
C[C@@H]1CN([C@H](C)CO)C(=O)c2cc(NS(=O)(=O)c3ccc(Cl)cc3)ccc2O[C@@H](C)CCCCO[C@@H]1CN(C)C(=O)CCC(F)(F)F	none (no result: PvdQ acylase, PDI turbidity)
O=C(NNC(=O)c1ccc(Cl)cc1Cl)c1cnccn1	rRNA inh HTS -34.9
O=C(NCc1ccccc1)C1C(=O)Nc2ccccc2C(=O)N1C1CCCC1 (stereo unspecified)	none (no result: PvdQ acylase, PDI turbidity)
C[C@H](CO)N1C[C@H](C)[C@H](CN(C)C)Oc2ccc(NS(=O)(=O)c3cccs3)cc2CC1=O	none (no result: HIV Env fusion, PvdQ acylase, PDI turbidity, FN deposit inh)
COc1ccc(C2c3ccc4ccccc4c3Oc3ncn(CCCO)c(=N)c32)cc1OC (stereo unspecified)	rRNA inh HTS -20
CC(=O)c1c(C)[nH]c(C(=O)OCC(=O)Nc2cc(Cl)ccc2[N+](=O)[O-])c1C	none
CCN(CC)CCN(C(=O)c1ccc(S(=O)(=O)N2CCCC2)cc1)c1nc2cc(C)cc(C)c2s1	none (no result: FN deposit inh)
Cc1onc(-c2c(F)cccc2Cl)c1C(=O)Nc1sc2c(c1C(N)=O)CCC2	HIV Env fusion 62 (no result: rRNA inh HTS, FN deposit inh, ERp5 block)
C=CCn1cccc(C(=O)Nc2ccc(C)c(C)c2)c1=O	rRNA inh HTS -30
COc1ccc2c3c([nH]c2c1)[C@H](CO)N(Cc1ccccc1)CC31CCN(CC2CC2)CC1	none (no result: HIV Env fusion, PvdQ acylase, PDI turbidity, FN deposit inh)
CSc1ccc(C(=O)NCC2CCN(C(=O)C(=O)c3cc4ccccc4o3)CC2)cc1	rRNA inh HTS -14 (no result: PvdQ acylase, PDI turbidity)
CCc1ccc(/C=N/NC(=O)Cc2ccc(OC)c(OC)c2)s1	rRNA inh HTS -23.6
CC1Cc2nc(SCC(=O)NCc3ccccc3)n(Cc3ccccc3)c(=O)c2S1 (stereo unspecified)	HIV Env fusion 71.6 (no result: PDI turbidity)
CC(C)CC#Cc1ccc2c(c1)O[C@H](CN(C)Cc1ccc3c(c1)OCO3)[C@@H](C)CN([C@H](C)CO)S2(=O)=O	none (no result: PvdQ acylase, PDI turbidity)
COc1ccc(S(=O)(=O)Nc2ccc3c(c2)CC(=O)N([C@H](C)CO)C[C@H](C)[C@H](CN(C)S(=O)(=O)c2ccc(F)cc2)O3)cc1	HIV Env fusion 91[16.7 µM] (no result: PvdQ acylase, PDI turbidity, FN deposit inh, ERp5 block)
COc1ccc(C2c3ccc4ccccc4c3Oc3ncn(CCO)c(=N)c32)cc1OC (stereo unspecified)	none (no result: HIV Env fusion, FN deposit inh)
COCC(=O)N1C[C@@H](C)[C@@H](OC)CN(C)C(=O)c2cc(NC(=O)c3cnccn3)ccc2OC[C@H]1C	none (no result: HIV Env fusion, PvdQ acylase, PDI turbidity)
N#Cc1ccc(-c2ccc3c(c2)[C@@H]2[C@@H](CCN2S(=O)(=O)c2cccc(F)c2)[C@H](CO)N3)cc1	FN deposit inh 31 (no result: HIV Env fusion, PvdQ acylase, PDI turbidity)
C[C@@H]1CCCCO[C@@H](CN(C)C(=O)Nc2ccc(C(F)(F)F)cc2)[C@@H](C)CN([C@H](C)CO)C(=O)c2cc(NC(=O)C3CCCCC3)ccc2O1	none (no result: PvdQ acylase, PDI turbidity, FN deposit inh)
COc1ccc(C(Nc2cccc([N+](=O)[O-])c2)P(=O)(OC(C)C)OC(C)C)cc1 (stereo unspecified)	HIV Env fusion 57
Oc1ccc(O)c(C=NNC(=S)NC2CC3CC2C2C=CCC32)c1 (stereo unspecified)	none (no result: PvdQ acylase)

High-throughput results (PubChem BioAssay)
